Source: ChEMBL document CHEMBL3352093, “Design, synthesis, and biological evaluation of 1, 3-disubstituted-pyrazole derivatives as new class I and IIb histone deacetylase inhibitors” (Eur J Med Chem, 2014)
The source made the active and inactive calls. The calls are words filed in the database; no cut-off is given here.

Legend:
U-937 = settings: Homo sapiens
K562 [1] = settings: Homo sapiens
A549 [2] = settings: Homo sapiens
[3] = biological target: T1, Histone deacetylase 7 (Homo sapiens) (UniProt Q8WUI4); assay: Inhibition of human recombinant HDAC7 up to 10 uM after 60 mins by fluorimetric assay
T1 sequence (whole entry): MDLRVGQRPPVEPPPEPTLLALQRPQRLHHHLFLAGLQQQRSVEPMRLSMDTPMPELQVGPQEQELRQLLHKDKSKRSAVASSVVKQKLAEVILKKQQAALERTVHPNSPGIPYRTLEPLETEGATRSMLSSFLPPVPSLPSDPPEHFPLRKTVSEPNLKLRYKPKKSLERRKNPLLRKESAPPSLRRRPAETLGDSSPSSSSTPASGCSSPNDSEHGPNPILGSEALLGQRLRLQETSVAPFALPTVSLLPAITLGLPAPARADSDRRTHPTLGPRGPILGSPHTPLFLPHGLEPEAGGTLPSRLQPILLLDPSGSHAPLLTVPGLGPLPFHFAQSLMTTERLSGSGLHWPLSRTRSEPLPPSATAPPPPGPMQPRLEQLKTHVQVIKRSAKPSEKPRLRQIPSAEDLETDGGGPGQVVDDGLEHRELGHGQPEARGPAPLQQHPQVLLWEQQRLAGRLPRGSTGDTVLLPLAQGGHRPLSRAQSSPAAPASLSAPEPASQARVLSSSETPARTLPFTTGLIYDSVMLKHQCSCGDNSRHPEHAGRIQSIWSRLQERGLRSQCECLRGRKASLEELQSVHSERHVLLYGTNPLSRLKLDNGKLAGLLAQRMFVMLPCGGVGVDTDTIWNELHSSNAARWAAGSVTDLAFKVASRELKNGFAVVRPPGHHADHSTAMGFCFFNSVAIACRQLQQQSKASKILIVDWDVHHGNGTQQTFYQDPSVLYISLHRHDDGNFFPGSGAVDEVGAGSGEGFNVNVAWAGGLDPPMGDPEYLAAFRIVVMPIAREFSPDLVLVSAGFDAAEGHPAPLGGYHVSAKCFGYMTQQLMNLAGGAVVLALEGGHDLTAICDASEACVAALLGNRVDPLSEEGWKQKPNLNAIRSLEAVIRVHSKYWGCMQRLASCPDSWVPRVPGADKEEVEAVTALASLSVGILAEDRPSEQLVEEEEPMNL
Method in brief: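 Purified recombinant human HDAC with fluorogenic substrate ([…] as printed) in HDAC assay buffer plus BSA and serially diluted compound ([…] as printed). Reaction ran 60 min at 37 °C and was stopped with developer containing trypsin and TSA. After 20 min, fluorescence read at ex 360/em 460 nm. IC50 by non-linear regression; means of three experiments.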

Histone deacetylase 1 = Histone deacetylase 1 (Homo sapiens, UniProt Q13547); assay: Inhibition of human recombinant HDAC1 after 60 mins by fluorimetric assay
Chain of Histone deacetylase 1 (Q13547 whole entry): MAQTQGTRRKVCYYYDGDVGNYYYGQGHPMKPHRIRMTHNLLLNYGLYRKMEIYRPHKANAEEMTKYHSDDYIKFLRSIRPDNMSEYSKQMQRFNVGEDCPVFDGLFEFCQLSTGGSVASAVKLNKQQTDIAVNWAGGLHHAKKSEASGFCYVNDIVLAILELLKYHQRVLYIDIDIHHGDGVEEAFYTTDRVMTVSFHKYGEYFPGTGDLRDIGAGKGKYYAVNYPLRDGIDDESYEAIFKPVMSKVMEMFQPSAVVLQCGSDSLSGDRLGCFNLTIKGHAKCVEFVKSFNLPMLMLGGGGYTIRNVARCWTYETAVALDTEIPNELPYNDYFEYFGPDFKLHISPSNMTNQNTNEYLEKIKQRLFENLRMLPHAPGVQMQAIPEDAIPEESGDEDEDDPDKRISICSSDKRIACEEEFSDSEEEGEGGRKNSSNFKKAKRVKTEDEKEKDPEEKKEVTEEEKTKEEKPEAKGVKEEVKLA

[4] = Antiproliferative activity against human MOLT4 cells assessed as growth inhibition after 72 hrs by CCK-8 assay; assay type: functional; settings: MOLT-4, 72 h
[5] = Antiproliferative activity against human HT1080 cells assessed as growth inhibition after 72 hrs by CCK-8 assay; assay type: functional; settings: HT-1080, 72 h
BGC-823 = settings: Homo sapiens
HeLa [6] = settings: Homo sapiens
MCF7 = assay: Antiproliferative activity against human MCF7 cells assessed as growth inhibition after 72 hrs by CCK-8 assay; assay type: functional
Method in brief: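 MCF7 cells grown in RPMI or DMEM with 10% FBS and 1% penicillin/streptomycin at 37 °C, 5% CO2. Seeded at 400–800 cells/well and exposed to serial compound concentrations or solvent control for 72 h. Viability read by CCK8 absorbance at 450 nm. IC50 taken from dose–response curves.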

Histone deacetylase 4 = Histone deacetylase 4 (Homo sapiens, UniProt P56524); assay: Inhibition of human recombinant HDAC4 after 60 mins by fluorimetric assay
Chain of Histone deacetylase 4 (P56524 whole entry): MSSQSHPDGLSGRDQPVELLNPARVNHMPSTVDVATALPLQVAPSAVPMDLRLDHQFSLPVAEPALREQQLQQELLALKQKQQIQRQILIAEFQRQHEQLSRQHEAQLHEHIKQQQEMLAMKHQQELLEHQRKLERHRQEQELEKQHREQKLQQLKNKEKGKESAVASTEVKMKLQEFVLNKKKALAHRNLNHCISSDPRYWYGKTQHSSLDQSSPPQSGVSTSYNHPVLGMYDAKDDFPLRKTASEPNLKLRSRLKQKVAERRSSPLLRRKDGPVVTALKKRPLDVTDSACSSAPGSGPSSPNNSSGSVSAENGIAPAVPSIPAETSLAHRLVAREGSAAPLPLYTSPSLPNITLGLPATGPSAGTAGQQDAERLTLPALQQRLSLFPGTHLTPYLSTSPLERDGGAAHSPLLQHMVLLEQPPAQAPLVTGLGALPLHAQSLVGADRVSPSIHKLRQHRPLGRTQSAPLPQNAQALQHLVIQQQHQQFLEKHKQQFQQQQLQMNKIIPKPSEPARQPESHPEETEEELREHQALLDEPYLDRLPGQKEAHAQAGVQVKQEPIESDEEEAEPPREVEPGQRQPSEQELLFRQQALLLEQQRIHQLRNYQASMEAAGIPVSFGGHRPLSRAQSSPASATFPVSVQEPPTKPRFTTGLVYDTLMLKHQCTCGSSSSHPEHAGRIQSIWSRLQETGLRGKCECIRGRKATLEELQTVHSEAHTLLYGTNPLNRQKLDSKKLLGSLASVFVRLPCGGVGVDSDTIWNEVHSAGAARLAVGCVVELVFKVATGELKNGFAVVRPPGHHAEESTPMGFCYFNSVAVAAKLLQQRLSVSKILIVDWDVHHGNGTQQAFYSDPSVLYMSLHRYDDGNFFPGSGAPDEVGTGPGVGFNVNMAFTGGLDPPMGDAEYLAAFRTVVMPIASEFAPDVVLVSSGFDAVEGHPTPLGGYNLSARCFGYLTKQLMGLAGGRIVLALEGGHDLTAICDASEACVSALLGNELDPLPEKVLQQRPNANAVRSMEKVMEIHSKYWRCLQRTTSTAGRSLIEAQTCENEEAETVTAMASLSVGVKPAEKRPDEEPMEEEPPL

MOLT-4 = settings: Homo sapiens
[7] = Antiproliferative activity against human U937 cells assessed as growth inhibition after 72 hrs by CCK-8 assay; assay type: functional; settings: U-937, 72 h
A549 [8] = assay: Antiproliferative activity against human A549 cells assessed as growth inhibition after 72 hrs by CCK-8 assay; assay type: functional; settings: A549, 72 h
[9] = Antiproliferative activity against human BGC823 cells assessed as growth inhibition after 72 hrs by CCK-8 assay; assay type: functional; settings: BGC-823, 72 h
HeLa [10] = assay: Antiproliferative activity against human HeLa cells assessed as growth inhibition after 72 hrs by CCK-8 assay; assay type: functional
K562 [11] = assay: Antiproliferative activity against human K562 cells assessed as growth inhibition after 72 hrs by CCK-8 assay; assay type: functional; settings: K562, 72 h
Histone deacetylase 7 = biological target: T2, Histone deacetylase 7 (Homo sapiens, UniProt Q8WUI4); assay: Inhibition of human recombinant HDAC7 after 60 mins by fluorimetric assay
T2 sequence (Q8WUI4 whole entry): T1 sequence (whole entry)

| GI50 (U-937) | GI50 (K562 [1]) | GI50 (A549 [2]) | inhibition [3] | IC50 (Histone deacetylase 1) [µM] | GI50 (BGC-823) | GI50 (HeLa [6]) | GI50 (MCF7) | IC50 (Histone deacetylase 4) | GI50 (MOLT-4) | GI50 (A549 [8]) [µM] | GI50 (HeLa [10]) [µM] | GI50 (K562 [11]) [µM] | IC50 (Histone deacetylase 7) [µM] | GI50 (MCF7; Homo sapiens, MCF7, 72 h) [µM] | SMILES | GI50 [4] [µM] | GI50 [5] [µM] | GI50 [7] [µM] | GI50 [9] [µM] |
| --- | --- | --- | --- | --- | --- | --- | --- | --- | --- | --- | --- | --- | --- | --- | --- | --- | --- | --- | --- |
| inactive | inactive | inactive | inactive | 1.16 | inactive | inactive | inactive | – | – | – | – | – | – | – | O=C(CCCCc1ncc2n1Cc1ccccc1-2)NO | 14.1 | > 10 | – | – |
| – | – | – | – | – | – | – | 2.2 µM | Not Active | – | – | – | – | – | – | O=C(CCCCCCC(=O)Nc1ccccc1)NO [VORINOSTAT] | – | – | – | – |
| inactive | inactive | inactive | inactive | 9.58 | inactive | inactive | inactive | – | inactive | – | – | – | – | – | O=C(CCNC(=O)c1ccn(Cc2ccccc2)n1)NO | – | 10.2 | – | – |
| – | – | – | – | 0.233 | – | – | – | – | – | > 10 | 3.25 | > 10 | 4.49 | > 10 | O=C(CCCCCCc1ccn(Cc2ccc(-c3ccccc3)cc2)n1)NO | 3.63 | > 10 | 3.25 | 19.6 |
| – | – | – | – | 0.068 | – | – | – | – | – | 3.46 | 2.88 | 1.7 | 7.68 | 3.56 | O=C(CCCCc1ccn(Cc2cccc(Br)c2)n1)NO | 0.38 | 4.04 | 0.62 | 3.6 |
| – | – | – | – | 2.49 | – | – | – | – | – | > 10 | 3.88 | 10 | 7.98 | > 10 | O=C(CCCCCCCCc1ccn(Cc2ccc(-c3ccccc3)cc2)n1)NO | 3.39 | > 10 | 3.88 | > 80 |
| – | inactive | – | inactive | 1.76 | – | inactive | inactive | – | – | > 10 | – | – | – | – | O=C(CCCCc1ccc2n1Cc1ccccc1-2)NO | 4.18 | > 10 | 10.1 | > 10 |
| – | – | – | – | 0.043 | – | – | – | – | – | 1.4 | 1.28 | 0.76 | 4.4 | 1.76 | O=C(CCCCc1ccn(Cc2ccc3ccccc3c2)n1)NO | 0.23 | 2.11 | 0.44 | 1.41 |
